pIC50, pKi: −log10 of the molar value.
Experiments:
Rattus norvegicus [1] = organism: Rattus norvegicus; test: In vitro metabolic turnover in rat liver microsomes was determined; format: functional; conditions: Microsome
Procedure, shortened: (§1)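 Rat liver microsomes (0.331 mg/mL protein) with 10 µM compound, 1 mM UDP-GA and 1 mM NADPH in KH2PO4 buffer, pH 7.4, at 37 °C. Sampled at 0-30 min (n = 3), stopped with MeCN. Rate was taken from parent disappearance by LC-MS.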

Glucagon receptor [2] = target: Glucagon receptor (Homo sapiens, UniProt P47871); test: In vitro binding affinity for recombinant human glucagon receptor (hGGR) in BHK cells; format: cell-based
Glucagon receptor (Homo sapiens, UniProt P47871), sequence (P47871 whole entry): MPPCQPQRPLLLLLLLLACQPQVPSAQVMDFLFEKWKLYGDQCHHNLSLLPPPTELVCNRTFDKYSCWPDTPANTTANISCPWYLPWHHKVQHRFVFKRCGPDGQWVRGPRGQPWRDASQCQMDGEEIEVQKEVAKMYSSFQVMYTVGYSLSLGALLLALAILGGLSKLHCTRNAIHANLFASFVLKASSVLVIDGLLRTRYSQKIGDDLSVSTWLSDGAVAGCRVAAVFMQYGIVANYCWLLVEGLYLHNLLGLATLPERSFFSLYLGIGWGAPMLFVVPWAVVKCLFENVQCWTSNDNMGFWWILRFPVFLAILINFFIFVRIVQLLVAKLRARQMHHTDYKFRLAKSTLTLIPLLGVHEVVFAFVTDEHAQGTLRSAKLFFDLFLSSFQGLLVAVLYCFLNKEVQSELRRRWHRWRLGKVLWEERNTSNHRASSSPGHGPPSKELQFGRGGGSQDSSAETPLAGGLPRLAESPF
Procedure, shortened: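 Membranes (4 µg) from BHK cells expressing the cloned human glucagon receptor. Compounds were diluted in DMSO, and a glucagon standard curve was run. IC50 given as mean ± SD, n = 3.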

[3] = Oral bioavailability in dog; format: ADME, organism-based, Canis lupus familiaris; conditions: in vivo
Procedure, shortened: (§2)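 Four purpose-bred male beagle dogs, 11-19 kg, 15-18 months old. Dosed 0.5 mg/kg intravenously, or 2.0 mg/kg perorally by gavage using the same dosing solution as the iv dose. Blood was sampled at set times from predose to 4 h postdose and assayed by LC-MS-MS. PK parameters were derived by noncompartmental analysis; half-lives are given as harmonic means.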

[4] = Turnover in rat liver microsomes; format: ADME, Microsome; procedure, shortened: as §1
[5] = Half life period after intravenous administration (0.5 mg/kg) in dog was determined; format: ADME, organism-based, Canis lupus familiaris; conditions: in vivo; procedure, shortened: as §2
[6] = target: Glucagon receptor (Rattus norvegicus) (UniProt P30082); test: (§3) In vitro binding affinity towards rat glucagon receptor
Glucagon receptor (Rattus norvegicus), sequence (P30082 whole entry): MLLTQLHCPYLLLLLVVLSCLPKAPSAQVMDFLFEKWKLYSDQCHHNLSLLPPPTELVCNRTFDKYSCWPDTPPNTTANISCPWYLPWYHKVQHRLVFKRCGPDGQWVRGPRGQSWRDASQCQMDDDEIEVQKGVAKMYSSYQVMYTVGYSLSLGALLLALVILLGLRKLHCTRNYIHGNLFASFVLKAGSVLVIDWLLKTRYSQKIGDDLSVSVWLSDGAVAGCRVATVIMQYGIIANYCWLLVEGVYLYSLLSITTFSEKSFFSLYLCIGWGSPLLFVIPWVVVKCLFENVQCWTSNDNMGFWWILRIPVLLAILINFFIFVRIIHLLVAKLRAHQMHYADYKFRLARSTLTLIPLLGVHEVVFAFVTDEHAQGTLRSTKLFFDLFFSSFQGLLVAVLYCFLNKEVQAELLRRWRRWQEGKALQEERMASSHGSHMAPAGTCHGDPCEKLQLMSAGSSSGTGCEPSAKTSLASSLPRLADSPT

Rattus norvegicus [7] = organism: Rattus norvegicus; test: Inhibitory activity against glucogon-stimulated glucose production from isolated primary rat hepatocytes; format: functional; conditions: hepatocyte
Procedure, shortened: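 Hepatocytes came from fed male Sprague-Dawley rats by two-step perfusion and were glycogen-loaded with 15 mM glucose and 10 nM insulin for 24 h. Cells were then given compound (0-1000 nM) plus 0.5 nM glucagon for 70 min in HEPES/bicarbonate buffer with 0.1% HSA, pH 7.4, 37 °C. Released glucose and glycogen were measured. Ki came from Schild analysis; mean ± SEM of four hepatocyte preparations.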

[8] = tmax in dog was determined; range 30-45; conditions: in vivo
[9] = tmax after peroral administration (2 mg/kg) in dog was determined; range 30-45; format: ADME, organism-based, Canis lupus familiaris; conditions: in vivo, po; procedure, shortened: as §2
Glucagon receptor [10] = target: Glucagon receptor (Rattus norvegicus, UniProt P30082); test: as §3
Glucagon receptor (Rattus norvegicus, UniProt P30082), sequence (P30082 whole entry): as above

Structure (SMILES)	pIC50 (Glucagon receptor [2])	Metabolism [4] [pmol/min/mg]	other results
Cc1cc(C)c(C)c(Cn2ccc3c(/C=N/NC(=O)c4ccc(O)c(C#N)c4)cccc32)c1C	8.64	34	bioavailability [3]: 15%; half-life [5]: 66.6 min; Kb [6]: 0.00038 µM; pKi (Rattus norvegicus [7]): 7.85; Tmax [8]: 30 min; Tmax [9]: 30 min; pIC50 (Glucagon receptor [10]): 9.37
CCN(CC)C(=O)c1ccc(/C=N/NC(=O)c2ccc(O)c(Cl)c2)c2ccccc12	7.45	124	–
CC(C)c1ccc(Cn2ccc3c(/C=N/NC(=O)c4ccc(O)c(Cl)c4)cccc32)cc1	7.64	48	–
O=C(N/N=C/c1ccc(OCC(=O)N2CC=C(c3ccc(Br)cc3)CC2)c2ccccc12)c1ccc(O)c(Cl)c1	8.18	44	–
N#Cc1cc(C(=O)N/N=C/c2ccc(CO)c3ccccc23)ccc1O	7.53	37	–
O=C(N/N=C/c1ccc(CO)c2ccccc12)c1ccc(O)c(F)c1	7.53	89	–
CN(C)c1ccc(C(=O)n2cc(/C=N/NC(=O)c3ccc(O)c(C#N)c3)c3ccccc32)cc1	7.72	606	–
O=C(N/N=C/c1ccc(OCCNCc2ccccc2OC(F)(F)F)c2ccccc12)c1ccc(O)c(Cl)c1	7.27	233	–
COc1cc(OCCN2CCc3ccccc3C2)ccc1/C=N/NC(=O)c1ccc(O)c(Cl)c1	6.92	322	–

Continued by rising pIC50 (Glucagon receptor [2]), values first:

pIC50 (Glucagon receptor [2])	Metabolism [4] [pmol/min/mg]	Structure (SMILES)	other results
7.27	–	O=C(N/N=C/c1ccc(CO)c2ccccc12)c1ccc(O)c(Cl)c1Cl	Metabolism (pM min-1 mg-1) (Rattus norvegicus [1]): 103
7.32	51	COc1cc(NC(=O)Cc2cccc(C(F)(F)F)c2)ccc1/C=N/NC(=O)c1ccc(O)c(C#N)c1	–
7.39	75	O=C(N/N=C/c1ccc(CO)c2ccccc12)c1ccc(O)c(Cl)c1	–
7.47	116	O=C(N/N=C/c1cccc2c1ccn2Cc1ccc(C(F)(F)F)cc1)c1ccc(O)c(Cl)c1	–
7.71	250	O=C(N/N=C/c1ccc(OCCNCCc2ccc(Br)cc2)c2ccccc12)c1ccc(O)c(Cl)c1	–
7.95	77	O=C(N/N=C/c1ccc(C(=O)N2CCN(Cc3ccc(Cl)cc3)CC2)c2ccccc12)c1ccc(O)c(Cl)c1	–
8.08	267	CC1CCCCN1C(=O)Cc1ccc(/C=N/NC(=O)c2ccc(O)c(Cl)c2)c2ccccc12 (stereo not drawn)	–
8.13	279	CCC1CCCCN1C(=O)Cc1ccc(/C=N/NC(=O)c2ccc(O)c(Cl)c2)c2ccccc12 (stereo not drawn)	–
8.19	136	N#Cc1cc(C(=O)N/N=C/c2cn(C(=O)CC3CCCC3)c3ccccc23)ccc1O	–

Reference: ChEMBL document CHEMBL1135694, “Optimization of alkylidene hydrazide based human glucagon receptor antagonists. Discovery of the highly potent and orally available 3-cyano-4-hydroxybenzoic acid [1-(2,3,5,6-tetramethylbenzyl)-1H-indol-4-ylmethylene]hydrazide” (J Med Chem, 2002)
